Measurements as given in ChEMBL document CHEMBL3877280, “Discovery of novel rivastigmine-hydroxycinnamic acid hybrids as multi-targeted agents for Alzheimer's disease” (Eur J Med Chem, 2017).
The source made the active and inactive calls. No cut-off for these calls is given here.

Columns and labels:
[1] = molecular target: Cholinesterase (Homo sapiens) (UniProt P06276); experiment: Inhibition of BuChE (unknown origin) at 1 uM using acetylthiocholine iodide as substrate preincubated for 60 mins followed by substrate addition measured after 5 mins by Ellman's method relative to control
Sequence of Cholinesterase (Homo sapiens) (P06276 whole entry): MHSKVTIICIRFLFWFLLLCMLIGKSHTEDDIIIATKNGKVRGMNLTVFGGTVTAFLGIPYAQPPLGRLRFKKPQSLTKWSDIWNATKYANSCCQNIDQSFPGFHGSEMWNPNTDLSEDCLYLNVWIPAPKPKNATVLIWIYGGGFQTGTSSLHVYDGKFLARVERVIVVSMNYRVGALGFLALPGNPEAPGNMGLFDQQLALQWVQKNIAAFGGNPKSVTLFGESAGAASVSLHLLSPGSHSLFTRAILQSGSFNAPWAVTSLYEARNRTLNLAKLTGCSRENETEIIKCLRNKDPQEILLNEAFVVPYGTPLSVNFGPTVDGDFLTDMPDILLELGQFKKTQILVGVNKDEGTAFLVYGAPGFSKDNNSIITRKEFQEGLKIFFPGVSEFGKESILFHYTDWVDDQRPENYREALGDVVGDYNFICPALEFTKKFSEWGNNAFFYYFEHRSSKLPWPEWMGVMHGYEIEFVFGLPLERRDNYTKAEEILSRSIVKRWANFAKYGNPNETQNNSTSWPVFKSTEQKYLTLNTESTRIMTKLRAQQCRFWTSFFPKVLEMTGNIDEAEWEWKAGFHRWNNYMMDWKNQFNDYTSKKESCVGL
Summary of the method: (§1)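 Ellman method at 37 °C. BuChE stock made in 0.1% gelatin, diluted to 0.13-0.100 AU/min. Enzyme preincubated with compound for 60 min in 0.1 M phosphate pH 8.0 with 40 µM DTNB, then 20 µM acetylthiocholine iodide added. A412 rate followed for 5 min against an enzyme-free blank; triplicates; percent inhibition from rates.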

[2] = molecular target: Cholinesterase (Homo sapiens) (UniProt P06276); experiment: Inhibition of BuChE (unknown origin) at 5 uM using acetylthiocholine iodide as substrate preincubated for 60 mins followed by substrate addition measured after 5 mins by Ellman's method relative to control; summary of the method: as §1
[3] = Antioxidant activity assessed as DPPH radical scavenging activity at 10 uM incubated under dark condition for 60 mins by spectrophotometric method relative to control; format: functional
Summary of the method: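 DPPH scavenging: compound at 10 µM final added to DPPH in ethanol (100 µM final), kept in dark at 25-26 °C for 60 min under dim light. Absorbance read at 517 nm. Capacity = (A1 − A2)/A1 × 100%, with A1 the control absorbance.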

[4] = molecular target: Amyloid-beta precursor protein (Homo sapiens) (UniProt P05067); experiment: Inhibition of HFIP-pretreated amyloid beta (1 to 42) (unknown origin) self-induced aggregation at 10 uM after 24 hrs by thioflavin-T fluorescence assay relative to control
Sequence of Amyloid-beta precursor protein (Homo sapiens) (P05067 whole entry): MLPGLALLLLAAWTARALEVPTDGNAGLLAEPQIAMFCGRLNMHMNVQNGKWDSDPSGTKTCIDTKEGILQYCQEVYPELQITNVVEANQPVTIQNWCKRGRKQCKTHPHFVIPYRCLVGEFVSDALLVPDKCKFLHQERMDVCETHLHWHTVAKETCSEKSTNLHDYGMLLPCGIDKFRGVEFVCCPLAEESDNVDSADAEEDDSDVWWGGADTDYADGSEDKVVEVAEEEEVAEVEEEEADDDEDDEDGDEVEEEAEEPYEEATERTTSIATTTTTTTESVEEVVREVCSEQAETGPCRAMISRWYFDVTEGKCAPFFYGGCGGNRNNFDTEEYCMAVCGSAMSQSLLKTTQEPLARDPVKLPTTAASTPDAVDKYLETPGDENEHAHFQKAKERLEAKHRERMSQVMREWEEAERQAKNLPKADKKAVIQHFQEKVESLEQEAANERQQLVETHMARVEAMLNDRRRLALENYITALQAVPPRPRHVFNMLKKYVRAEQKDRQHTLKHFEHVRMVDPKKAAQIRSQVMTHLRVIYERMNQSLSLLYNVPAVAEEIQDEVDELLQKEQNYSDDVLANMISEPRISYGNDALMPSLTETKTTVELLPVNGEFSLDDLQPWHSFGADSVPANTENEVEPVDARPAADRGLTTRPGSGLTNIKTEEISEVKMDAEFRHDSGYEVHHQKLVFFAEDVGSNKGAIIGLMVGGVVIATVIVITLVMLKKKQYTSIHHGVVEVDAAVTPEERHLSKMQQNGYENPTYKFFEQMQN

[5] = species on record: Mus musculus; experiment: Cytotoxicity against mouse HT22 cells assessed as reduction in cell viability at 10 uM after 24 hrs by MTT assay; format: toxicity, cell-based; conditions: ht-22, 24 h
Summary of the method: (§2)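 HT22 cells grown in DMEM + 10% FBS at 37 °C, 5% CO2, seeded at 10,000 cells/well. Exposed to compound for 24 h; vehicle-only controls. Viability by MTT, mean ± SEM, n = 6.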

[6] = species on record: Mus musculus; experiment: Cytotoxicity against mouse HT22 cells assessed as reduction in cell viability at 100 uM after 24 hrs by MTT assay; format: toxicity, cell-based; conditions: ht-22, 24 h; summary of the method: as §2
[7] = Cytoprotective activity against glutamate-induced cell death in mouse HT22 cells assessed as cell viability at 10 to 30 uM preincubated for 30 mins followed by H2O2 addition measured after 24 hrs by MTT assay; format: functional, HT-22
Summary of the method: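 HT22 cells (DMEM/10% FBS, 10,000 cells/well) pretreated with compound for 30 min, then 2 mM glutamate for 24 h. Viability by MTT; vehicle controls; mean ± SEM, n = 6.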

[8] = test system: HT-22; experiment: Cytoprotective activity against H2O2-induced cell death in mouse HT22 cells assessed as increase in cell viability at 10 to 30 uM preincubated for 30 mins followed by H2O2 addition measured after 24 hrs by MTT assay; format: functional, cell-based
Summary of the method: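 HT22 cells (DMEM/10% FBS, 10,000 cells/well) pretreated with compound for 30 min, then 500 µM H2O2 for 24 h. Viability by MTT; vehicle controls; mean ± SEM, n = 6.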

[9] = Copper chelating activity assessed as Cu2+-compound complex formation by measuring bathochromic shift at 10 uM after 30 mins by UV-Visible spectrometric method
Summary of the method: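 CuCl2 in water and compound (methanol stock diluted in PBS) brought up in absolute ethanol. Mixture stood 30 min at room temperature, then absorption spectrum recorded at room temperature.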

| Structure (SMILES) | inhibition [1] | inhibition [2] | Activity [3] | inhibition [4] | Activity [5] | Activity [6] | Activity [7] | Activity [8] | Activity [9] |
| --- | --- | --- | --- | --- | --- | --- | --- | --- | --- |
| CCN(C)C(=O)Oc1cccc(NC(=O)/C=C/c2ccc(O)c(O)c2)c1 | 49.6% | 91% | 37% | 73.2% | Non-Toxic | Toxic | 52.9% | Active |  |
| CCN(C)C(=O)Nc1cccc(NC(=O)/C=C/c2ccc(O)c(O)c2)c1 | 13.8% | 24.4% | 64.7% | 82.5% | Non-Toxic | Toxic | 56.9% | Active |  |
| CCN(C)C(=O)Oc1cccc(CNC(=O)/C=C/c2ccc(O)c(O)c2)c1 | 80.8% | 97% | 69.7% | 77.6% | Non-Toxic | Toxic |  | Active |  |
| Nc1c(/N=N/c2ccc(-c3ccc(/N=N/c4cc(S(=O)(=O)O)c5ccccc5c4N)cc3)cc2)cc(S(=O)(=O)O)c2ccccc12 |  |  |  | 86.5% |  |  |  |  |  |
| O=C(O)/C=C/c1ccc(O)c(O)c1 |  |  | 64.6% |  |  |  |  |  |  |
| CCN(C)C(=O)Nc1cccc(NC(=O)/C=C/c2ccc(O)c(OC)c2)c1 | 19.4% | 36.6% | 24.1% | 2.2% | Non-Toxic | Toxic |  | Active |  |
| CCN(C)C(=O)Oc1cccc(NC(=O)/C=C/c2ccc(O)c(OC)c2)c1 | 98% | 98.3% | 19.5% | 13.2% | Non-Toxic | Toxic |  | Active |  |
| CCN(C)C(=O)Oc1cccc(CNC(=O)/C=C/c2ccc(O)c(OC)c2)c1 | 87.9% | 97.9% | 17.9% | 3.2% | Non-Toxic | Toxic |  |  |  |
| CCN(C)C(=O)Oc1cccc(CCNC(=O)/C=C/c2ccc(O)c(O)c2)c1 | 76.3% | 92% | 51.7% | 85.3% | Non-Toxic | Toxic |  | Active | Active |
| CCN(C)C(=O)Oc1cccc([C@H](C)N(C)C)c1 | 61% | 93% |  |  |  |  |  |  |  |
| COc1cc(/C=C/C(=O)O)ccc1O |  |  | 19.9% |  |  |  |  |  |  |
| CCN(C)C(=O)Oc1cccc(CCNC(=O)/C=C/c2ccc(O)c(OC)c2)c1 | 72.3% | 96.6% | 18.1% | 2.2% | Non-Toxic | Toxic |  | Active |  |
